aDG glyco act: alpha-DG glycosylation activation; Pro5-aDG cells, alpha-DG glycosylation AlphaScreen (IIH6); 0% Pro5, 100% B10-LARGE cell signal; activation, % at 10 µM; 0.22% of 360,000 active;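 active means activation of at least 8% versus controls, or a plate z-score of at least 8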;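 further: Pro5 are CHO cells carrying HIG-tagged alpha-DG that lacks glycosylation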
NPR1 activator: GC-A (human) enzyme activation; HEK293 GC-A cells, cGMP TR-FRET, EC30 ANP; 0% at EC30 ANP, 100% saturating ANP; activation, % at 10 µM; 0.14% of 370,000 active; AID 1671463; in the data active means activation above about 40%
Hep lipid drop: hepatic lipid droplet formation modulation; inhibition, % at 6.5 µM; AML12 mouse hepatocytes, oleate lipid droplets, BODIPY imaging; 0.4% of 240,000 active; AID 1656;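 active means lipid droplet intensity inhibited by at least 50%, with more than 500 cells counted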
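Material – mouse AML12 hepatocyte cell line, fixed after treatment · Compound dosing – one dose, 6.5 µM compound · Times – compound with oleate, overnight · Measured by – Image-based BODIPY and DAPI two-channel analysis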
GASC-1 inh: blocks human GASC-1 demethylase activity; Q9H3R0; GST-JMJD2C(1-420) H3K9me3 demethylation, DELFIA europium; inhibition, % at 2.35 µM; 0.069% of 330,000 active; AID 2099;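 active means more than half of a compound's replicate wells show inhibition beyond 50%, single wells judged on their own value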;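 further: signal counts dimethyl H3K9 product captured on neutravidin plate; 0% = median of DMSO wells and 100% = 0.3 times that DMSO median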
Target sequence (Q9H3R0 1-420 limits assumed): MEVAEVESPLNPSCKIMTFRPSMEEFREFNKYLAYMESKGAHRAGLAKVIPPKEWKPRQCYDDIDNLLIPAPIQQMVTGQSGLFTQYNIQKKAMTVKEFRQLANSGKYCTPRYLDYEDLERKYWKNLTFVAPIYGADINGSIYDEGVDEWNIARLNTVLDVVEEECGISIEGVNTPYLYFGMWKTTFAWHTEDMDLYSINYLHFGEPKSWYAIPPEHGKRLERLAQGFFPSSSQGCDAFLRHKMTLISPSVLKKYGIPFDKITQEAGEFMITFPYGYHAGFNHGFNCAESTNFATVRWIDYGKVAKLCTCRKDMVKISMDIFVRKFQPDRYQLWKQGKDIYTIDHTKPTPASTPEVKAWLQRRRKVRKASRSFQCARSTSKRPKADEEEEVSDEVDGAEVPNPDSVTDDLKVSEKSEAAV
GC-B act: GC-B (human) receptor activation. HEK293-GC-B cells, CNP EC30, cGMP TR-FRET; 0% at EC30 CNP, 100% saturating CNP. 0.11% of 370,000 active. P20594. AID 1920062. activation, % at 10 µM;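 active means activation at 10 µM reaching about 35% in either raw or pattern-adjusted values, limit read from the data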
GRIN3A LBD mod: modulates the human NR3A ligand-binding domain; NR3A LBD differential scanning fluorimetry, Tm shift; 0% = protein alone, 100% = glycine-bound protein; Tm shift relative to glycine control, % at 25 µM; 2.5% of 340,000 active;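 active means melting temperature shift of at least 10% of the positive control shift, at one fixed dose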
An asterisk follows results filed as active; ! = repeats disagree. This is a sample that favours compounds with a hit; in the whole collection about 3% have one here.

What do the screens show for `O=C(CSc1nnc(CNC(=O)c2c(F)cccc2F)o1)NCc1ccccc1Cl`?
aDG glyco act: 0; NPR1 activator: -2; Hep lipid drop: -8; GASC-1 inh: 6; GC-B act: 0; GRIN3A LBD mod: -2

What do the screens show for `Cc1ccc(S(=O)(=O)N(C)[C@H]2C[C@H]3c4cc(-c5ccccc5C)ccc4CCN3C[C@H]2[C@H](C)O)cc1`?
NPR1 activator: 2; GC-B act: 3

How did NS(=O)(=O)c1cccc(Nc2nc3ccccc3nc2NS(=O)(=O)c2ccc(Cl)cc2)c1 do in these assays?
aDG glyco act: 0; NPR1 activator: 1; GASC-1 inh: 5; GC-B act: -3; GRIN3A LBD mod: 28*

Results for CCn1c2ccccc2n2c(=O)c(=O)n(CC(=O)Nc3ccc(C(C)C)cc3)nc12 ?
aDG glyco act: 0; NPR1 activator: 3; Hep lipid drop: 9; GASC-1 inh: -8; GC-B act: 0; GRIN3A LBD mod: 13*

Results for FC(F)(F)Sc1ccc(NC(=S)NCc2ccccc2)cc1 ?
aDG glyco act: 0; NPR1 activator: 0; Hep lipid drop: 1; GASC-1 inh: -15; GC-B act: 2; GRIN3A LBD mod: 20*

What do the screens show for `CC(C)(C)c1ccc(S(=O)(=O)Nc2ccc(Cc3ccncc3)cc2)cc1`?
aDG glyco act: 2; NPR1 activator: 2; Hep lipid drop: 67*; GASC-1 inh: -1; GC-B act: 3; GRIN3A LBD mod: -24

How did CCCCNC(=O)c1cc2n(n1)C(C(F)(F)F)CC(c1ccccc1)N2 (stereo not drawn) do in these assays?
aDG glyco act: 0; NPR1 activator: 3; Hep lipid drop: -14; GASC-1 inh: -4; GC-B act: 0; GRIN3A LBD mod: 1

How did CN1CC[C@@H]2CN(S(=O)(=O)c3ccccc3)[C@H](c3ccccc3Br)C[C@@H]21 do in these assays?
NPR1 activator: -4; GC-B act: -6

What do the screens show for `CCCNC(=O)C1(C)CCN(CCC(=O)c2ccc(Br)cc2)C1` (stereo not drawn)?
aDG glyco act: 0; NPR1 activator: 40; GC-B act: -1

What do the screens show for `CC(=O)c1cccc(CN2CCC(n3nccc3NC(=O)CCc3ccccc3)CC2)c1`?
aDG glyco act: 0; Hep lipid drop: -7; GASC-1 inh: 4; GRIN3A LBD mod: 15*

What do the screens show for `Cc1ccc(-n2nc3ccc(NC(=O)c4cccc([N+](=O)[O-])c4C)cc3n2)cc1`?
aDG glyco act: 0; NPR1 activator: -27; Hep lipid drop: 28; GASC-1 inh: -3; GC-B act: -10; GRIN3A LBD mod: 17*

Results for Nc1n[nH]c(N)c1N=Nc1ccc2c(c1)OCO2 ?
aDG glyco act: 0; NPR1 activator: 1; Hep lipid drop: 14; GASC-1 inh: -6; GC-B act: -3; GRIN3A LBD mod: -2

Results for COc1ccc(OCC(=O)c2c[nH]c3ccccc23)cc1 ?
aDG glyco act: 0; NPR1 activator: 4; Hep lipid drop: 2; GASC-1 inh: 3; GC-B act: -7; GRIN3A LBD mod: 14*

What do the screens show for `Cc1nn(-c2ccccc2)c(C)c1/C=N/NC(=O)CSc1nnc(SCc2ccccc2Cl)s1`?
aDG glyco act: 0; NPR1 activator: -8; Hep lipid drop: 1; GASC-1 inh: 4; GC-B act: 1; GRIN3A LBD mod: 11*

Results for CCc1nc2c(OCc3ccc(Cl)cc3)cccn2c1N(C)C(=O)c1ccncc1 ?
aDG glyco act: 0; NPR1 activator: -2; GC-B act: 1

How did O=[N+]([O-])c1ccc(N=Nc2c(Cl)cc(O)cc2Cl)cc1 do in these assays?
aDG glyco act: -1; NPR1 activator: 30; Hep lipid drop: 6; GASC-1 inh: -2; GC-B act: 1; GRIN3A LBD mod: 18*

How did COC(=O)Cc1ccc(NC(=S)NCc2cccc(OC)c2)cc1 do in these assays?
aDG glyco act: 1; NPR1 activator: 0; Hep lipid drop: -1; GASC-1 inh: 17; GC-B act: 1; GRIN3A LBD mod: 1

Screens: PubChem, several laboratories
